Data as given in ChEMBL document CHEMBL1148040, “New lignans from Anogeissus acuminata with HIV-1 reverse transcriptase inhibitory activity” (J Nat Prod, 1994).
Converted amounts (≈) assume the structure as drawn.

How the values were obtained:
[1] = target: T1, Human immunodeficiency virus type 1 reverse transcriptase (Human immunodeficiency virus 1, UniProt Q72547); assay: Inhibition of HIV1 reverse transcriptase
Method in brief: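 HIV-1 RT inhibition was measured by a previously published method. Each value is the mean of three experiments, each run in duplicate. Test levels reached 250 µg/ml in the assay mixture.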

[2] = target: Human immunodeficiency virus type 1 reverse transcriptase (Human immunodeficiency virus 1) (UniProt Q72547); assay: Inhibition of HIV1 reverse transcriptase at 20 ug/ml
Method in brief: (§1)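 HIV-1 reverse transcriptase inhibition, run by an assay procedure the authors described earlier. Each test concentration was run in duplicate in three separate experiments, and the reported value is the average of the three experiments.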

[3] = target: Human immunodeficiency virus type 1 reverse transcriptase (Human immunodeficiency virus 1) (UniProt Q72547); assay: Inhibition of HIV1 reverse transcriptase at 80 ug/ml; method in brief: as §1
SK-MEL-2 = assay: Cytotoxicity against human SK-MEL-2 cells; type: functional; details: read-out: ED50 (the source's name)
[4] = Cytotoxicity against human BC1 cells; type: functional; details: read-out: ED50 (the source's name)
[5] = target: Human immunodeficiency virus type 1 reverse transcriptase (Human immunodeficiency virus 1) (UniProt Q72547); assay: Inhibition of HIV1 reverse transcriptase at 100 ug/ml; method in brief: as §1
[6] = target: Human immunodeficiency virus type 1 reverse transcriptase (Human immunodeficiency virus 1) (UniProt Q72547); assay: Inhibition of HIV1 reverse transcriptase at 150 ug/ml; method in brief: as §1
[7] = Cytotoxicity against human KBV1 cells in absence of vinblastine; type: functional; details: KB-V1, read-out: ED50 (the source's name)
ZR-75-1 = assay: Cytotoxicity against human ZR-75-1 cells; type: functional; details: read-out: ED50 (the source's name)
[8] = Inhibition of HIV2 reverse transcriptase; design: species or system Human immunodeficiency virus 2
LNCaP = assay: Cytotoxicity against human LNCAP cells; type: functional; details: read-out: ED50 (the source's name)
[9] = target: Human immunodeficiency virus type 1 reverse transcriptase (Human immunodeficiency virus 1) (UniProt Q72547); assay: Inhibition of HIV1 reverse transcriptase at 40 ug/ml; method in brief: as §1
KB = assay: Cytotoxicity against human KB cells; type: functional; details: read-out: ED50 (the source's name)
[10] = Cytotoxicity against human KBV1 cells in presence of vinblastine; type: functional; details: KB-V1, read-out: ED50 (the source's name)
[11] = target: Human immunodeficiency virus type 1 reverse transcriptase (Human immunodeficiency virus 1) (UniProt Q72547); assay: Inhibition of HIV1 reverse transcriptase at 200 ug/ml; method in brief: as §1
HT-1080 = assay: Cytotoxicity against human HT1080 cells; type: functional; details: read-out: ED50 (the source's name)
[12] = Cytotoxicity against human U373 cells; type: functional, U-373MG ATCC; details: U373 MG, read-out: ED50 (the source's name)
[13] = target: T1, Human immunodeficiency virus type 1 reverse transcriptase; assay: Inhibition of drug-resistant HIV1 reverse transcriptase
[14] = target: Human immunodeficiency virus type 1 reverse transcriptase (Human immunodeficiency virus 1) (UniProt Q72547); assay: Inhibition of HIV1 reverse transcriptase at 60 ug/ml; method in brief: as §1
P388 = assay: Cytotoxicity against mouse P388 cells; type: functional; details: read-out: ED50 (the source's name)
Lu1 = assay: Cytotoxicity against human Lu1 cells; type: functional; details: read-out: ED50 (the source's name)
[15] = Cytotoxicity against human Col1 cells; type: functional; details: read-out: ED50 (the source's name)
A-431 = assay: Cytotoxicity against human A431 cells; type: functional; details: read-out: ED50 (the source's name)
[16] = target: Human immunodeficiency virus type 1 reverse transcriptase (Human immunodeficiency virus 1) (UniProt Q72547); assay: Inhibition of HIV1 reverse transcriptase at 250 ug/ml; method in brief: as §1

SMILES | IC50 [1] | inhibition [2] [%] | inhibition [3] [%] | EC50 (SK-MEL-2) [µg/mL] | EC50 [4] [µg/mL] | IC50 ([1]; read-out: IC50 (converted)) [µM] | inhibition [5] [%] | inhibition [6] [%] | EC50 [7] [µg/mL] | EC50 (ZR-75-1) [µg/mL] | EC50 (LNCaP) [µg/mL] | inhibition [9] [%] | EC50 (KB) [µg/mL] | EC50 [10] [µg/mL] | EC50 (HT-1080) [µg/mL] | EC50 [12] [µg/mL] | EC50 (P388) [µg/mL] | EC50 (Lu1) [µg/mL] | EC50 [15] [µg/mL] | EC50 (A-431) [µg/mL] | also measured
COc1cc(C[C@@H](CO)[C@H](CO)Cc2ccc(O)c(OC)c2)ccc1O [(+)-SECOISOLARICIRESINOL] | Not Active |  |  |  |  |  |  |  |  |  |  |  |  |  |  |  |  |  |  |  | 
C=C(Cc1ccc2c(c1)OCO2)C(=C)Cc1ccc(O)cc1O [ANOLIGNAN A] |  | 4.1 | 68.3 | 7.6 (≈ 24.5 µM) | 4.3 (≈ 13.9 µM) | 195 | 73.9 | 80.8 | > 20 | 6.1 (≈ 19.7 µM) | 10.8 (≈ 34.8 µM) | 33.8 | > 20 | > 20 | 13.1 (≈ 42.2 µM) | 13.5 (≈ 43.5 µM) | > 20 | 15.8 (≈ 50.9 µM) | 16.8 (≈ 54.1 µM) | > 20 | IC50 [8]: 156.9 µg/mL (≈ 506 µM); inhibition [11]: 92.8%; IC50 [13]: 342 µM; inhibition [14]: 51.5%; inhibition [16]: 97.4%
C=C(Cc1ccc(O)cc1)C(=C)Cc1ccc(O)cc1 [ANOLIGNAN B] |  | 10 | 20.9 | 19 (≈ 71.3 µM) | 5.1 (≈ 19.1 µM) | 4020 | 27.4 | 31.2 | > 20 | > 20 | 8.7 (≈ 32.7 µM) | 17.7 | > 20 | > 20 | 4.7 (≈ 17.6 µM) | 5.7 (≈ 21.4 µM) | 1 (≈ 3.75 µM) | 11.1 (≈ 41.7 µM) | 18 (≈ 67.6 µM) | > 20 | inhibition [11]: 32.9%; inhibition [14]: 25.5%
C[C@@H]1[C@H](C)[C@H](c2ccc(O)cc2)O[C@@H]1c1ccc(O)cc1 [ANOLIGNAN C] | Not Active |  |  | 7.6 (≈ 26.7 µM) | > 20 |  |  |  | > 20 | 6.1 (≈ 21.5 µM) | 10.8 (≈ 38 µM) |  | > 20 | > 20 | 13.1 (≈ 46.1 µM) | 18.5 (≈ 65.1 µM) | > 20 | 15.8 (≈ 55.6 µM) | 16.8 (≈ 59.1 µM) | > 20 | 
